This is a sample that favours compounds with a hit; in the whole collection about 2.1% have one here.
KLF5 inhibitor – kruppel-like factor 5 inhibition; AID 1700; 290,000 compounds, 0.23% hits; inhibition, % at 5 µM; DLD-1 KLF5 promoter-luciferase reporter, luminescence;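 active = inhibition above a per-plate limit of that plate's mean compound inhibition plus 3 SD, cut at about 60% in these data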;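 also: 0% = DMSO wells and 100% = LY294002 at 200 µM; higher means less KLF5 promoter-driven luciferase light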
BaF3 parental – counter-screen for JAK2V617F inhibitors: parental Ba/F3 viability inhibitors; CellTiter-Glo ATP luminescence; inhibition, % at 5.6 µM; 220,000 compounds, 1.1% hits;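 active = inhibition above a per-campaign cutoff, the mean inhibition of all tested compounds plus 3 SD, cut at about 27% in these data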;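 also: 0% = DMSO wells and 100% = JAK Inhibitor I control wells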
b-catenin transl – modulators of beta-catenin nuclear translocation; AID 1665; nuclear translocation activity, % at 5 µM; 190,000 compounds, 0.3% hits; HeLa beta-catenin nuclear translocation, immunofluorescence imaging;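 active = nuclear translocation activity above 50% at 5 µM, with a well cell count of 50 or more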;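 also: per-cell ratio of nuclear to cytoplasmic median beta-catenin stain intensity; plate controls were DMSO negative control for no effect and GSK-3 inhibitor IX positive control for full effect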
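Signal – beta-catenin immunofluorescence imaging with DAPI · Test system – human HeLa cell line · Dosing – 5 µM primary single dose, 0.1% DMSO, 0.02–20 µM confirmation series · Measure – % activation, nuclear-to-cytoplasmic median beta-catenin signal ratio per cell · Incubation – 24 h compound exposure at 37°C, 5% CO2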
IEC-6 tox – IEC-6 cytotoxicity, counter-screen for KLF5 inhibitors; 290,000 compounds, 0.78% hits; luminescence viability; inhibition, % at 5 µM; in the data active = inhibition above about 22%;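 also: 0% = plate median of test compound wells and 100% = cytotoxic reference compound wells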
MT stabilize HCS – microtubule stabilizers in HeLa cells; AID 2205; HeLa tubulin immunostaining HCS, 24 h; share of cells brighter than vehicle mean+2SD; % tubulin-high responders, % at 10 µM; 200,000 compounds, 0.83% hits;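 active = plate Z-score above 3 for both tubulin-high and condensed-nucleus cell shares, with cell loss under 80%, at 10 µM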;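 also: anti alpha tubulin signal scored within the nucleus-defined area of each cell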
Ba/F3 V617F tox – lowers viability of Ba/F3 cells expressing EpoR and JAK2V617F; ATP luminescence; inhibition, % at 5.6 µM; 220,000 compounds, 1.1% hits;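 active = inhibition above the campaign mean plus 3 SD over all tested compounds, cut at about 24% in these data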;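 also: cytokine-independent growth of Ba/F3 cells driven by EpoR plus mutant JAK2; 0% = DMSO-treated cells and 100% = JAK inhibitor I control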
* = called active by the depositor; nt = no result shown.

SMILES	KLF5 inhibitor	BaF3 parental	b-catenin transl	IEC-6 tox	MT stabilize HCS	Ba/F3 V617F tox
COc1cccc2nc3cc(C)c(C)cc3nc12	-126.3	29.0*	-1.9	14.1	nt	29.2*
CCN1/C(=C/c2cccc[n+]2C)Sc2ccc(OC)cc21	-3.6	nt	nt	10.3	nt	nt
COc1ccc(OC)c(/C=N/NC(=O)c2[nH]nc3c2CCc2ccccc2-3)c1	7.2	5.5	-0.4	-10.3	1.2	-2.0
COc1ccccc1-n1nc(C(=O)O)c2ccccc2c1=O	-51.7	69.0*	nt	-3.1	3.2	-2.6
Cc1ccc(C(=O)N(C)CC(=O)Nc2ccc(F)c(F)c2F)o1	-18.2	6.2	-1.6	-9.6	3.5	-1.2
CN1CCN(c2ccccc2NC(=O)c2ccc(-c3ccc(Br)cc3)o2)CC1	9.1	nt	nt	14.9	nt	nt
O=[N+]([O-])c1cccc(-c2c[n+]3c(n2-c2ccccc2)SCC3)c1	-18.5	65.0*	-3.5	-0.2	2.1	34.9*
O=C(Cn1cncn1)NCCC(c1ccccc1)c1ccccc1	-19.0	6.2	-1.9	-4.4	2.5	-1.2
O=C(Cn1cccc1C(=O)c1ccccc1)NCCC1=CCCCC1	-11.0	7.5	-2.0	1.3	2.0	-0.4
COc1ccc(-n2nc3c(c2NC(=O)c2ccccc2S(=O)(=O)C(F)F)CS(=O)(=O)C3)cc1	-34.3	nt	nt	-8.7	nt	nt
N/C(=N\OC(=O)c1ccc([N+](=O)[O-])cc1Cl)c1ccccn1	64.6*	nt	nt	0.7	nt	nt
Cn1c(NC(=O)C[n+]2cc(-c3ccc(F)cc3)n3c2CCC3)cc(=O)n(C)c1=O	7.9	14.1	-3.1	-1.9	5.5	2.8
C/C(=N\OCC(=O)Nc1c(C)cc(C)cc1C)c1ccc2c(c1)OCCO2	-12.0	1.0	-3.7	4.0	2.2	-2.6
CC(=O)N1N=C(c2ccccc2)OC1c1ccc([N+](=O)[O-])s1 (configuration not stated)	-11.3	2.9	nt	-9.8	3.1	-0.5
Cc1cc(C)n2nc(SCC(=O)NC3CCCC(C)C3C)nc2n1 (configuration not stated)	-7.0	nt	nt	6.2	nt	nt
Cc1ccc(-c2csc(NC(=S)NC(=O)/C=C/c3ccco3)n2)cc1	-16.0	0.7	31.1	0.0	31.9*	1.1
COCCn1c(SCC(=O)Nc2ccccc2OC)nnc1-c1ccco1	6.0	nt	nt	-6.2	nt	nt
CN(C)c1ccc(/C=N/NC(=O)c2ccccc2)cc1	-152.8	3.1	2.5	-2.5	14.0*	-2.4
COc1ccc(C2=NOC(C(=O)NCc3ccccc3)C2)cc1 (configuration not stated)	34.6	3.1	153.7*	27.1*	6.8	3.3
Cc1nc(NC(=O)c2ccc(Cl)cc2)sc1Cc1ccc2c(c1)OCO2	-31.6	5.4	nt	7.4	13.1*	0.0
O=C(CN1CCN(S(=O)(=O)c2ccc(Br)cc2)CC1)N/N=C/c1ccc(Cl)c([N+](=O)[O-])c1	-28.2	9.7	-0.1	1.6	12.7*	2.6
Cc1cc(NC(=O)CCC(=O)N(Cc2ccco2)C2(C(=O)NC3CCCCC3)CCN(C)CC2)no1	-16.7	89.0*	-8.0	0.9	4.5	-0.2
COC(=O)c1cn(C(=O)c2ccc(C)cc2C)c2ccccc12	0.7	8.5	-2.0	5.5	15.4*	4.7
COc1cc2c(cc1OC)C(c1cc(C)ccc1C)CC(=O)N2 (configuration not stated)	-45.4	nt	nt	-7.9	nt	nt
CC1(C)Cc2nc(-c3ccccc3)nc(SCC(=O)N3CCOCC3)c2CO1	-18.5	nt	nt	0.2	nt	nt
SMILES	KLF5 inhibitor	BaF3 parental	b-catenin transl	IEC-6 tox	MT stabilize HCS	Ba/F3 V617F tox
CCc1ccc(NC(=S)NNC(=O)c2ccccc2OC(F)F)cc1	-8.6	8.9	12.6	15.2	16.5*	15.1
Clc1ccc2[nH]c3c(c2c1)CCc1cn[nH]c1-3	-34.4	3.9	13.4	0.9	15.6*	4.4
O=C1C=C(Nc2ccc(Cl)cc2)CC(c2ccccc2)C1 (configuration not stated)	-0.8	10.5	125.9*	4.8	14.3*	1.9
COc1ccccc1/C=C/C=C(\C#N)C(=O)NC(C)c1ccccc1 (configuration not stated)	-32.0	nt	nt	-3.9	nt	nt
COc1ccc(-c2cn3c(C)c(C(=O)Nc4cc(NC(C)=O)ccc4OC)sc3n2)cc1	42.0	43.9*	2.6	20.9	34.2*	48.7*
Oc1ccc(Nc2nc(N3CCCC3)c3ccccc3n2)cc1	-18.5	60.6*	0.9	13.3	4.6	48.2*
COc1ccccc1N1C(=O)c2cccc3c(C(=O)O)ccc(c23)C1=O	-13.7	2.8	nt	-2.2	1.2	-1.6
COc1cc(C(=O)N/N=C(\c2ccccc2)c2ccccn2)cc(OC)c1OC	29.2	6.5	1.6	10.1	2.6	5.5
COc1ccc(C)cc1NC(=O)c1nnn(Cc2cccc(C(F)(F)F)c2)c1N	39.6	36.9*	1.1	-3.5	2.7	23.7*
CCOc1ccccc1N1CCN(C(=O)C2c3ccccc3Oc3ccccc32)CC1	23.1	2.4	59.5*	7.5	39.6*	-4.3
c1ccc(Nc2ncnc3sccc23)cc1	-24.6	nt	nt	10.1	nt	nt
CC(C)c1nnc(NC(=O)CC(C)c2ccccc2)s1 (configuration not stated)	-48.5	nt	nt	-0.9	nt	nt
CC(Oc1ccc(-n2cnnn2)cc1)C(=O)O (configuration not stated)	-32.3	4.0	-1.2	-2.8	1.7	0.5
C#CC(C)(C)NC(=O)c1ccc(-c2ccccc2F)cc1	-71.2	4.1	-0.7	-1.9	nt	-0.7
O=C(/C=C/c1ccco1)NC(=S)Nc1ccc(N2CCCC2)cc1	-22.1	0.1	-4.3	-6.6	13.1*	-3.2
CCN1C(=O)/C(=C/C=C2\N(CC)c3cc(S(=O)(=O)N(C)C)ccc3N2c2ccccc2)SC1=S	-18.1	-4.7	6.1	-5.8	nt	-0.1
Cc1ccc2cc(CN(CC3CCCO3)C(=S)Nc3ccccc3)c(=O)[nH]c2c1 (configuration not stated)	19.2	8.4	63.5*	5.3	16.0*	1.0
Cc1ccc2nc(SCC(=O)Nc3ccccc3N3CCOCC3)c(C#N)cc2c1	-46.5	2.1	-5.8	1.2	46.3*	-3.1
COc1ccc(CNC(=O)N[C@@H](Cc2c[nH]c3ccccc23)C(=O)O)cc1	-21.0	nt	nt	2.1	nt	nt
CN(C)c1nc(N(C)C)nc(N(C#N)CCOc2ccccc2)n1	-22.6	7.4	0.3	4.5	3.8	3.4
Cc1ccc(-c2c[n+](Cc3ccc(Cl)cc3)c3n2CCC3)cc1	15.3	73.3*	0.1	3.0	nt	87.1*
CCOc1ccc(-c2n[nH]c(C)c2-c2ccccc2OC)c(O)c1	-15.3	3.1	3.4	5.2	26.9*	2.2
CC1(C)N=C(N)N=C(N)N1c1ccc(F)cc1F	11.2	36.1*	1.1	2.9	3.3	28.8*
